Laboratory results published in ChEMBL document CHEMBL1681779, “Design, synthesis and docking study of 5-amino substituted indeno[1,2-c]isoquinolines as novel topoisomerase I inhibitors” (Bioorg Med Chem, 2011).
Calls of active or inactive are those of the source. The rule behind the calls is not given here.

Key:
[1] = system: A549; test: Cytotoxicity against human A549 cells by sulforhodamine B assay
[2] = system: Col2; test: Cytotoxicity against human Col2 cells by sulforhodamine B assay
[3] = system: HL-60; test: Cytotoxicity against human HL60 cells by MTT assay; type: functional, cell-based
[4] = system: HT-1080; test: Cytotoxicity against human HT1080 cells by sulforhodamine B assay
[5] = molecular target: T1, DNA topoisomerase 1 (Homo sapiens) (UniProt P11387); test: Inhibition of DNA topoisomerase 1-mediated supercoiled DNA relaxation at 0.1 mg/mL by agarose gel electrophoresis
T1 sequence (whole entry): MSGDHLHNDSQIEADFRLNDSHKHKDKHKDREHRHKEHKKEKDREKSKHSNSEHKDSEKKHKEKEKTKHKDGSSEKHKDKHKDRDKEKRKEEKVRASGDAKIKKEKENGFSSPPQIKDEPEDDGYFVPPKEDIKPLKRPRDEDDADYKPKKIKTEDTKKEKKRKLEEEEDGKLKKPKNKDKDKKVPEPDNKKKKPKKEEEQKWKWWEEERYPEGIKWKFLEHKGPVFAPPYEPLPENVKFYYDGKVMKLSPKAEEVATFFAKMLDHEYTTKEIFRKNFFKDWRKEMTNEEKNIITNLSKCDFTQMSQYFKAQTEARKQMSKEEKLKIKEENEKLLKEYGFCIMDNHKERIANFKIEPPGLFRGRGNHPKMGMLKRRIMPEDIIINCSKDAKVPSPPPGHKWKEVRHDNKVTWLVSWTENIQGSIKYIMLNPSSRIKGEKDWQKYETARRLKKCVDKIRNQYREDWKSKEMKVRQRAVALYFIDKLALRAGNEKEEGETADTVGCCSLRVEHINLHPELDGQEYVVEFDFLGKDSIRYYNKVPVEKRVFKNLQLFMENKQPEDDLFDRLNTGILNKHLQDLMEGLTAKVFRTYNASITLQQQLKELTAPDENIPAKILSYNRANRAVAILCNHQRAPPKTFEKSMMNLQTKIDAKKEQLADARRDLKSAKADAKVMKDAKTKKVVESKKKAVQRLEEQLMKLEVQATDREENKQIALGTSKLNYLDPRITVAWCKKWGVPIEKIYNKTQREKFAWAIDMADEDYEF
Method in brief: (§1)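 Relaxation assay with 500 ng supercoiled pBR322 DNA as substrate and 1 unit topo I. Reactions were run with or without compound, with camptothecin as reference, for 30 min at 37 °C.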

[6] = system: SNU-638; test: Cytotoxicity against human SNU638 cells by sulforhodamine B assay
[7] = molecular target: T1, DNA topoisomerase 1 (Homo sapiens); test: Inhibition of DNA topoisomerase 1 relative to 0.1 uM camptothecin
Method in brief: as §1

[8] = system: SK-MEL-2; test: Cytotoxicity against human SK-MEL-2 cells at 0.001 mg/ml; type: functional, cell-based

SMILES | inhibition [5] | inhibition [7] | IC50 [1] | IC50 [2] | IC50 [3] | IC50 [4] | IC50 [6] | Activity [8]
c1ccc2c(c1)Cc1c-2nc(N2CCOCC2)c2ccccc12 | Active |  | 5.69 µM | 4.42 µM | 8.65 µM | 1.24 µM | 2.58 µM | 
CC(=O)OC1c2ccccc2-c2nc(N3CCOCC3)c3ccccc3c21 (stereo unspecified) |  |  | 8.3 µM | 7.87 µM | 15.9 µM | 58.3 µM | 6.99 µM | 
CCCCNc1nc2c(c3ccccc13)C(=O)c1ccccc1-2 |  |  | > 100 µM | > 100 µM | > 100 µM | 48.2 µM | > 100 µM | 
O=C1c2ccccc2-c2nc(N3CCOCC3)c3ccccc3c21 |  |  | > 100 µM | 96.9 µM | > 100 µM | 69.2 µM | > 100 µM | 
CN1CCCN(c2nc3c(c4ccccc24)C(=O)c2ccccc2-3)CC1 | Active | Active | 1.05 µM | 0.27 µM | 1.28 µM | 0.54 µM | 1.36 µM | 
CC1c2ccccc2-c2c1c1ccccc1c(=O)n2C (stereo unspecified) |  |  |  |  |  |  |  | Active
CN1CCN(c2nc3c(c4ccccc24)C(O)c2ccccc2-3)CC1 (stereo unspecified) |  |  | 18.1 µM | 28.3 µM | 13.4 µM | 4.87 µM | 9.01 µM | 
CCN1CCN(c2nc3c(c4ccccc24)C(O)c2ccccc2-3)CC1 (stereo unspecified) |  |  | 20.9 µM | 19.2 µM | 29.4 µM | 8.66 µM | 18.9 µM | 
OC1c2ccccc2-c2nc(N3CCOCC3)c3ccccc3c21 (stereo unspecified) |  |  | 93.3 µM | > 100 µM | 99.2 µM | > 100 µM | > 100 µM | 
CN1CCCN(c2nc3c(c4ccccc24)Cc2ccccc2-3)CC1 | Active |  | 5.46 µM | 2.13 µM | 3.33 µM | 0.25 µM | 8.24 µM | 
CN1CCN(c2nc3c(c4ccccc24)C(C)(O)c2ccccc2-3)CC1 (stereo unspecified) |  |  | 92.5 µM | 58 µM | 79.9 µM | 22.2 µM | 58.2 µM | 
CCN1CCN(c2nc3c(c4ccccc24)Cc2ccccc2-3)CC1 | Active |  | 8.19 µM | 7.74 µM | 9.98 µM | 19 µM | 3.25 µM | 

Further lines, with some results ahead:

inhibition [5] | inhibition [7] | SMILES | IC50 [1] | IC50 [2] | IC50 [3] | IC50 [4] | IC50 [6] | Activity [8]
Active |  | CCCCNc1nc2c(c3ccccc13)Cc1ccccc1-2 | 27.7 µM | 75.2 µM | 19.6 µM | 4.39 µM | 22.2 µM | 
Active |  | CN1CCN(c2nc3c(c4ccccc24)Cc2ccccc2-3)CC1 | 11.4 µM | 10.1 µM | 5.87 µM | 3.85 µM | 19.8 µM | 
Active | Active | O=C1c2ccccc2-c2nc(N3CCNCC3)c3ccccc3c21 | 8.52 µM | 7.99 µM | 4.68 µM | 2.01 µM | 8.25 µM | 
Active | Active | CCN1CCN(c2nc3c(c4ccccc24)C(=O)c2ccccc2-3)CC1 | 7.1 µM | 6.45 µM | 4.21 µM | 1.23 µM | 5.85 µM | 
Active | Active | CN1CCN(c2nc3c(c4ccccc24)C(=O)c2ccccc2-3)CC1 | 8.19 µM | 7.77 µM | 6.35 µM | 5.36 µM | 7.98 µM | 
 | Active | CCCCCCC1(O)c2ccccc2-c2nc(N3CCN(C)CC3)c3ccccc3c21 (stereo unspecified) | 7.21 µM | 6.24 µM | 8.55 µM | 2.57 µM | 12.4 µM | 
 | Active | NCCNc1nc2c(c3ccccc13)C(=O)c1ccccc1-2 | 0.85 µM | 1.43 µM | 10.4 µM | 9.6 µM | 1.68 µM | 
